In PubChem BioAssay AID2247 (Johns Hopkins Ion Channel Center, 2010):
The whole screen tested about 300,000 compounds, of which about 1,200 (0.4%) were called active.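 The calls were made as follows: active = B-score over 3 SD under the library average, no early fluorescence shift, positive overall ratio signal; inactive = the rest.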 Shown is part of a subset that was picked to be rich in actives.

Biological target: Short transient receptor potential channel 4 (Mus musculus) (UniProt Q9QUQ5)
Test: blockers of DAMGO-evoked TRPC4 calcium flux – Fluo4 calcium, HEK293 TRPC4beta/mu-opioid cells, primary screen (AID 2247)
Conditions: at 10 µM; active compounds read low
Summary of the method: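 Test system – stable TRPC4beta/mu-opioid receptor HEK293 cells · Probe or stimulus – DAMGO, a submaximal dose followed by a maximal one · Dosing – one concentration per compound · Signal – Fluo4 calcium fluorescence by kinetic imaging, 5 s 1 Hz baseline · Evaluation – per-well B score of integrated baseline-normalized Fluo4 ratio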

Short transient receptor potential channel 4 (Mus musculus), sequence (Q9QUQ5 whole entry, looked up): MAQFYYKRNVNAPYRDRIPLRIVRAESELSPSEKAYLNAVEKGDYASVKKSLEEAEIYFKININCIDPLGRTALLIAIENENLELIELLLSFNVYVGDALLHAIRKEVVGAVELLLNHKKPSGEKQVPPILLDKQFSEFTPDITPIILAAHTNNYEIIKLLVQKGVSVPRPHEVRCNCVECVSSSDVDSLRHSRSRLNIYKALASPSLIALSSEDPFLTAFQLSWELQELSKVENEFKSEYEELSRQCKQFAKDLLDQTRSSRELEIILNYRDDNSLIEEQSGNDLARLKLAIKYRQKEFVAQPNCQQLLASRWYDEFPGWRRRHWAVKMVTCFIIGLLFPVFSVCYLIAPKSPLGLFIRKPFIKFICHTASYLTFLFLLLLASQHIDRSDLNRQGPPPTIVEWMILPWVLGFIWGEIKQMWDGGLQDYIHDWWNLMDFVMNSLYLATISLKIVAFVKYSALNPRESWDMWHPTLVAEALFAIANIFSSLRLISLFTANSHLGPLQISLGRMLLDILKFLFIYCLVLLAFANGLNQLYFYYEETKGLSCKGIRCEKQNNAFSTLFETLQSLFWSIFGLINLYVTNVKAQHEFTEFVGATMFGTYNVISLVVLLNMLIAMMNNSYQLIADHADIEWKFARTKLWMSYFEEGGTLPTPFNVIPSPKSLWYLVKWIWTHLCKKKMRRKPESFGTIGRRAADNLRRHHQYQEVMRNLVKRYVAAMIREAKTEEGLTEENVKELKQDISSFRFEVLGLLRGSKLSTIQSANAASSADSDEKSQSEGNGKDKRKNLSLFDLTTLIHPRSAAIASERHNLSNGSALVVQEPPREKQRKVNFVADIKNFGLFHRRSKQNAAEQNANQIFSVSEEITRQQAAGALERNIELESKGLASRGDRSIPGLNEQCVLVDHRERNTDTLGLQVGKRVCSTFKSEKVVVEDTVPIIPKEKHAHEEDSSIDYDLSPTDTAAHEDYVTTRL

SMILES | B-score
CCN1CCN(CC(=O)Nc2sc3c(c2C#N)CCC3)CC1 | inactive
CCc1nc(SCC(=O)Nc2ccccc2OC)n[nH]1 | inactive
O=C(Nc1nnc(C2=COCCO2)o1)c1ccc([N+](=O)[O-])s1 | inactive
Cn1c(=O)c2c(nc(OCc3cccnc3)n2Cc2ccccc2)n(C)c1=O | inactive
COc1ccc(C(=O)Nc2ccc(-n3nncc3C(C)(C)C)cc2)cc1 | inactive
COc1cc(-c2nnc(NC(=O)C3=COCCO3)o2)cc(OC)c1OC | inactive
COc1ccc(N(Cc2cc3ccc(C)cc3[nH]c2=O)S(=O)(=O)c2ccccc2)cc1 | inactive
Cc1onc(-c2c(F)cccc2Cl)c1C(=O)N(C)CC(=O)Nc1cccc(F)c1 | -7 (active)
COc1ccc(CCN(C)CCN2C(=O)c3ccccc3C2=O)cc1OC | -8 (active)
Cc1ccc(O)c(CNc2nc3ccccc3n2C)c1 | inactive
Cn1ncc(Br)c1C(=O)NC1CCCC1 | inactive
CCCCCn1c(=O)[nH]c2cc(C(=O)NCCCN3CCCCC3C)ccc2c1=O (stereo unspecified) | inactive
Cc1cccc2cc(CN(Cc3nnnn3Cc3ccccc3)C3CCCC3)c(=O)[nH]c12 | -7 (active)
Cc1ccc(OCC(=O)NNC(=S)NCc2ccccc2)cc1 | inactive
CCOC(=O)c1cc(C)nc(S(C)(=O)=O)c1C#N | inactive
Cc1ccc(-c2cc(=O)[nH]c(NCc3ccccc3)n2)cc1 | inactive
COc1ncnc2sc3c(c12)CCCC3 | -6 (active)
CC1(C)OC(=O)C(=CNC(CO)C(=O)O)C(=O)O1 (stereo unspecified) | inactive
CCOc1ccc(Cn2c(SCCCCC#N)nc3c2c(=O)n(C)c(=O)n3C)cc1OCC | -5 (active)
N#C/C(=C/c1ccc(Cl)cc1)NC(=O)c1ccccc1 | inactive
Cc1cc(C)n2nc(C(=O)OCC(=O)N(CCC#N)c3ccc(F)cc3)nc2n1 | inactive

SMILES | B-score
CC(C)c1nc(N2CCOCC2)c(C#N)c2c1COC(C)(C)C2 | inactive
CSCC[C@H](NC(=O)NCc1cccs1)C(=O)O | inactive
NC(=O)c1c(NC(=O)CSc2nc(N)cc(=O)[nH]2)sc2c1CCCC2 | inactive
CCC1(c2ccccc2)NC(=O)N(CC(=O)c2ccc3c(c2)OCO3)C1=O (stereo unspecified) | inactive
Cc1cc(C)c(S(=O)(=O)NCC(c2ccc3c(c2)OCO3)N2CCOCC2)c(C)c1 (stereo unspecified) | inactive
O=C(O)CCn1cc(/C=C/C(=O)c2ccc(Cl)cc2)c(-c2cccc(Br)c2)n1 | -6 (active)
CCCCCCCCCCOC(=O)Cn1c(COc2ccc(C)cc2)[n+](C)c2ccccc21 | inactive
CC1(C)S[C@@H]2[C@H](NC(=O)COc3ccccc3)C(=O)N2C1C(=O)OCc1ccccc1 (stereo partly specified) | inactive
O=C(CSc1ncnc2c1oc1ccccc12)NC1CCCC1 | inactive
CC(C)n1c(COc2ccccc2)nc2ccccc21 | inactive
CCCCn1c(N)c(N(CCOC)C(=O)c2cccc(S(=O)(=O)N3CCCCC3)c2)c(=O)[nH]c1=O | inactive
COC(=O)c1onc(-c2c(OC)cc(OC)cc2OC)c1C(=O)OC | inactive
COc1ccc(-n2ncc3c(N4CCc5ccccc54)ncnc32)cc1 | -7 (active)
COc1ccc(C(=O)NC2CC(C)(C)Cc3c2cnn3-c2ccccc2)c(OC)c1 (stereo unspecified) | inactive
Cc1nc2ccccc2n1C(=O)N1CCOCC1 | inactive
Cc1ccc(-c2csc(NCCc3nc4cc(Cl)c(Cl)cc4n3CCOCCO)n2)cc1 | inactive
O=C(COC(=O)/C=C/c1cccc(Cl)c1)NCCc1ccccc1 | inactive
Cc1ccc(S(=O)(=O)N2CCC(C)CC2)cc1C(=O)NCc1ccccn1 | inactive
CCC(C)OC(=O)C(C)Oc1ccc(-c2ccccc2)cc1 (stereo unspecified) | inactive
Oc1ccc(/C=N/Nc2nc(-c3ccccc3F)nc3ccccc23)c(O)c1 | inactive
